High-throughput results from PubChem BioAssay.
Hits are enriched below; roughly 5.1% of the tested compounds scored in any of these assays.
STAT3 activator: activators of IL-6 induced STAT3 signaling; U3A cells, IL-6 STAT3-luciferase reporter, luminescence; 100% = signal with IL-6 EC80 alone; activation (% of control), % at 5.6 µM; hit rate 0.91% among 190,000; AID 871;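 active means activation above the screen-wide mean of compound activation plus 3 SD, cut at about 130% in these data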;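 further: 0% = background luminescence of wells with medium and substrate only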
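Test system: Human STAT1-deficient U3A cells with stable STAT3-luciferase reporter | Also added: Interleukin-6, 33 ng/mL | Timing: Compound pre-incubation 1 h before IL-6, then 6 h stimulation at 37 °C | Technique: Luciferase reporter luminescence | Read-out: Percent of IL-6-only median luminescence | Benchmarks: IL-6-only wells as 100% reference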
APP 5'UTR act: activates APP 5'UTR luciferase reporter. SH-SY5Y APP 5'UTR luciferase reporter, luminescence; zero percent = DMSO vehicle wells. activation, % at 2 µM. hit rate 1% among 190,000;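 active means activation above a set limit, based on mean plus 3 SD of controls, cut at about 140% in these data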
STAT3 blocker: inhibitors of IL-6 induced STAT3 signaling; hit rate 0.89% among 190,000; inhibition, % at 5.5 µM; U3A cells, IL-6 STAT3-luciferase reporter, luminescence; host cell line lacks STAT1; AID 862;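 active means inhibition above the mean inhibition across all screened compounds plus 3 SD, cut at about 44% in these data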;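 further: 0% = DMSO only wells and 100% = 100 µM nifuroxazide control wells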
STAT1 blocker: reduces IFN-gamma driven STAT1 reporter signal; inhibition, % at 5.5 µM; hit rate 0.35% among 200,000; NIH 3T3 STAT1-luciferase reporter, luminescence;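 active means inhibition above a set limit, the mean inhibition across all tested compounds plus 3 SD, cut at about 34% in these data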;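 further: 0% = IFN-gamma with DMSO and 100% = IFN-gamma with 300 µM nifuroxazide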
NF-kB neuron act: compounds increasing NF-kB expression in human neuronal cells; NF-kB reporter expression; stronger effect = higher value; fold change at 12.5 µM; hit rate 1.6% among 190,000; in the data active means fold change above about 3.3
STAT1 activator: increases IFN-gamma driven STAT1 reporter signal. NIH 3T3 STAT1-luciferase reporter, luminescence; 100% = IFN-gamma alone, no compound. activation (% of control), % at 5.5 µM. hit rate 2.6% among 200,000. AID 932;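 active means activation above the screen-wide mean activation plus 3 SD, cut at about 130% in these data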;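 further: raw ratio to IFN-gamma control signal so 100% means no change and 0% no light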
* hit, by the source's call; . = no result shown.

SMILES	STAT3 activator	APP 5'UTR act	STAT3 blocker	STAT1 blocker	NF-kB neuron act	STAT1 activator
Cc1ccc(OCCOc2cccc(Br)c2)c([N+](=O)[O-])n1	104	54	-4	-35	2.5	132*
Nc1nc(CSC(=S)N2CCCCC2)nc(Nc2ccccc2)n1	123	53	-21	-36	1.9	136*
CCNCc1cc([N+](=O)[O-])ccc1OCC	99	2	8	-10	1.1	107
c1ccc(CCCNc2ncnc3nc[nH]c23)cc1	90	-3	11	1	1.1	97
Cc1sc2nc(CSc3ccc([N+](=O)[O-])c(C(F)(F)F)c3)[nH]c(=O)c2c1C	105	1	-2	3	0.93	97
CC(=O)Nc1ccc(S(=O)(=O)NNC(=O)c2cccc(Br)c2)cc1	103	-2	3	5	.	95
N/C(=N\OC(=O)Cc1ccc(Cl)cc1)c1ccncc1	95	-3	11	2	1.2	97
COc1ccc(C(=O)Nc2sc(C)c(C)c2CN2CC(C)OC(C)C2)cc1 (configuration not stated)	105	11	-4	-22	1.5	120
COc1ccc(C(=O)Cc2nnc(C)s2)cc1	101	50	-2	-18	1.5	117
COc1ccc(/C=C/C(=O)c2ccc[nH]2)cc1OC	121	53	-29	-32	2.6	130*
O=c1[nH]c(CN2CCc3ccccc3C2)nc2ccccc12	106	-7	-7	10	1.1	91
CCCc1nc(SCC(=O)N2c3ccccc3CC2C)c2c(C)c(C)sc2n1 (configuration not stated)	104	1	3	3	0.87	97
CC(=O)Nc1nc2ccccc2[nH]1	98	17	8	-14	1.2	110
CC(C)=CC(=O)OCc1cc([N+](=O)[O-])cc2c1OCOC2	123	43	-22	-46	0.91	138*
CC(=O)Nc1ccc(Oc2cnccn2)cc1	102	-8	-3	10	1	91
O=C(COC(=O)/C=C/c1ccc(Br)o1)NCCCN1CCCC1=O	100	-5	5	-2	1.1	103
CC(C)N1CCN(CC#Cc2ccccc2)CC1CCO (configuration not stated)	107	1	-2	2	1.2	98
CCOC(=O)c1ccc(N/C=C/C(=O)c2ccc(OC)cc2)cc1	90	5	17	2	1.6	98
CC(=O)c1cccc(NC(=S)NC(=O)c2cccc(Cl)c2)c1	103	60	-5	-44	2.1	140*
O=C(Nc1cccc(F)c1)c1ccco1	88	33	16	-10	1.3	107
COc1cc2c(cc1OC)CN(C(=O)CCCOc1ccc(Cl)cc1Cl)CC2	100	-3	6	-10	0.82	110
CCOC(=O)c1nc(NNC(C)=O)sc1C	94	13	11	0	1.1	99
Cc1csc(Nc2ccc(Cl)cc2)n1	96	47	10	-46	2.3	138*
CSc1ccccc1-c1nnc(-c2ccccc2)o1	121	140*	-20	-49	5.5*	144*
O=C(Oc1ccc(-c2ccccc2)cc1)N1CCOCC1	88	60	18	-41	2.2	137*
SMILES	STAT3 activator	APP 5'UTR act	STAT3 blocker	STAT1 blocker	NF-kB neuron act	STAT1 activator
Cc1cccc2c(C(=O)n3cccn3)cc(-c3ccccc3Cl)nc12	102	10	4	-1	1	101
COc1ccc(CNC(=O)c2sc3nc4c(c(C(F)(F)F)c3c2N)CCC4)cc1	93	-7	11	0	0.82	100
CCc1nnc(NC(=O)c2cc3c(s2)CCCCC3)s1	92	32	13	-22	.	120
O=C(c1cc(-c2cccc(O)c2)on1)N1CCCCC1	68	196*	39	14	6*	85
CCc1cc2cc(C(=O)Nc3ccccc3F)sc2s1	69	163*	42	-50	2.7	146*
CN(C(=O)c1ccco1)c1nc2c(s1)CCCC2	78	162*	32	-33	4.1*	130*
COc1ccc(CCn2c(C)cc(C(=O)CSc3nc(N)cc(=O)[nH]3)c2C)cc1	69	-12	41	14	0.39	88
CCN(CC)S(=O)(=O)c1ccc(C)c(C(=O)Oc2cccc(-c3cnc4ccccc4n3)c2)c1	108	96	-12	-3	1.3	105
c1ccc(-c2cnc(CSc3nnc4ccccn34)o2)cc1	102	130	2	-38	2.5	137*
Cc1cccc(-c2cc3nc4c(c(NCc5ccco5)n3n2)CCCC4)c1	93	124	14	-39	3.2	135*
Cn1nc(-c2ccc(Cl)cc2)c2cc(C(=O)N3CCCC3)sc21	107	-5	-4	28	0.89	75
Cc1ccc(-c2nnc(CCC(=O)NCC3C4CC5CC(C4)CC3C5)o2)s1 (configuration not stated)	112	45	-9	-54	2.7	147*
O=C(Nc1ccccc1)N1CCSCC1	105	-2	-3	-7	1.7	107
COc1ccc(C(=O)CCC(C)(C)[N+](=O)[O-])cc1OC	110	-2	-11	0	0.96	99
c1ccc(Nc2scc(-c3ccccc3)[n+]2Cc2ccco2)cc1	111	113	-9	-46	3.4*	143*
CCn1cnc2cc(NCc3nc4ccccc4n3Cc3ccccc3)ccc21	108	168*	-5	-47	0.55	148*
CC(=O)c1c(C)[nH]c(C(=O)NCCc2ccccc2)c1C	96	131	10	-54	3.4*	149*
N#Cc1cc2ccccc2nc1SCc1ccccn1	124	186*	-22	-52	5.3*	147*
CN1/C(=C\C(=O)c2cccnc2)Sc2ccccc21	97	127	6	-39	2.8	134*
CC(Oc1ccccc1F)C(=O)NNC(=O)c1cc2ccccc2o1 (configuration not stated)	102	-16	3	-8	.	106
Cc1cc(C(=O)CN2C(=O)C(=O)N(Cc3ccccc3)C2=O)c(C)n1-c1ccccc1F	104	33	-4	-2	0.88	103
CCOc1ccc(NC(=O)CN(C)CC(=O)Nc2ccc(F)c(F)c2F)cc1OCC	109	4	-4	4	0.96	96
CCC(CO)Nc1ncnc2c1cnn2-c1ccc(Cl)cc1 (configuration not stated)	88	162*	20	-52	0.69	147*
Nc1[nH]c(N=NC(=O)c2ccc(Cl)cc2)c2ccccc12	106	17	-13	-19	1.3	117
O=C(NC1=NCCS1)c1sc2cc(Cl)cc(Cl)c2c1Cl	104	-9	-2	2	1.2	98
Cc1ccc(-n2c(C)cc(C(=O)CSc3nncs3)c2C)cc1	82	139*	28	-31	5.4*	129*
